Yeast life ext – yeast lifespan extension. inhibition of the nicotinamide effect, % at 10 µM. AID 775. 130,000 tested, 0.68% active. S. cerevisiae growth with nicotinamide, OD615; deaD strain in restrictive glucose medium;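 active = inhibition above a set limit, placed 3 SD over the median of all compounds, cut at about 26% in these data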;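 note: 0% = nicotinamide-treated wells and 100% = cells grown without nicotinamide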
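assay system = DeaD-strain S. cerevisiae | buffer or medium = restrictive glucose medium | reagent = 1.5 mM nicotinamide | compound = 10 µM single point, 0.25% DMSO | incubation = 48 h compound exposure at 30 °C, humidified | signal = OD615 measurement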
sdo1 growth – sdo1-depleted yeast growth rescue. S. cerevisiae sdo1-depleted JHY4D growth rescue, OD600 30 h; stronger effect = higher value; pdr5 snq2 efflux-pump mutant strain. 140,000 tested, 0.21% active. z-score at 10 µM;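 active = z-score above 3 at both the 24 hr and the 30 hr optical density reads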;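 note: z-score against mean and SD of all compound wells on the same plate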
RAM network inh – inhibitors of the yeast RAM network; inhibition, % at 50 µM; S. cerevisiae dse1pr::URA3 reporter, 5-FOA growth OD615, 2 d; analog-sensitive cbk1-as2 kinase mutant strain; 190,000 tested, 1.8% active; AID 868;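 active = inhibition above a set limit, 3 SD over mean compound inhibition, cut at about 8.4% in these data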;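 note: 0% = DMSO-only wells with no growth and 100% = 10 µM 1-NA-PP1 full growth; inhibition rescues growth on 5-FOA so higher OD means more RAM inhibition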
Yeast growth inh – yeast BB579 growth reduction in restrictive medium; S. cerevisiae BB579 growth, OD615, 48 h; inhibition, % at 10 µM; 140,000 tested, 0.51% active; AID 804;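 active = inhibition above a set limit, 3 SD over the mean compound inhibition, cut at about 44% in these data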
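Test system: DeaD yeast strain BB579 / Buffer or medium: restrictive glucose-based CSMM-D medium / Doses: single 10 µM dose / Schedule: 4 h cell preincubation, 48 h compound exposure, 30 °C humidified / Technique: culture absorbance at 615 nm / Controls: amphotericin B positive control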
RAM 5-FOA – RAM network inhibitors in efflux-deficient yeast; max inhibition, %; 1,200 tested, under 10 active; shares compounds with RAM network inh; AID 1305; S. cerevisiae efflux-deficient reporter strain, 5-FOA growth OD615, 2 days; call rule not given here;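 note: plate controls were vehicle for no effect and reference inhibitor for full effect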
Numbers without * were called inactive; · = not tested or not shown; [ ] = remark or other dose. The list is not random: actives were taken first. Their share in the collection is about 2.7%.

SMILES	Yeast life ext	sdo1 growth	RAM network inh	Yeast growth inh	RAM 5-FOA
O=C(CSc1nnc2scc(-c3ccc(Cl)cc3)n12)NCc1ccc2c(c1)OCO2	-14	-1	0	-8	·
COc1ccc(OC2C(=O)N(Cc3ccc4c(c3)OCO4)C2c2cccs2)cc1 (stereo not drawn)	8	-1.1	13*	-36	3
CCCCSc1nnc([C@H](C)NC(=O)OC(C)(C)C)o1	-6	0.3	-1	-26	·
O=C(Oc1ccc(Br)cc1)C1CC(=O)N(c2ccc(F)cc2)C1 (stereo not drawn)	-8	0.49	-1	-14	·
CC1CCCN(C(=O)C(C)Sc2nc(-c3ccccc3)cc(C(F)(F)F)n2)C1 (stereo not drawn)	20	-1.1	14*	-87	2
CCC1(C)CC(CCNS(=O)(=O)c2ccc(C)cc2)(c2ccc(C)cc2)CCO1 (stereo not drawn)	-15	-0.17	16*	-53	4
CN(Cc1n[nH]c(=S)n1C)S(=O)(=O)c1ccccc1	-16	-0.39	1	-1	·
COCCN1C(=O)/C(=C/c2ccc(N3CCCC3)cc2C)SC1=S	·	·	16*	·	4
Cc1ccc(O)c(-c2cc(-c3cccc(Br)c3)n[nH]2)c1	·	·	12*	·	3
Cc1ccc(-n2nnnc2Sc2ccc(S(=O)(=O)NCCN(C)C)cc2[N+](=O)[O-])cc1	5	-0.34	2	-45	·
O=C(O)COn1c(-c2ccc(Cl)cc2)nc2ccc(Cl)cc21	·	·	5	·	·
CCN(CC)S(=O)(=O)c1ccc(OC)c(NC(=O)CSc2cc(C)ccc2C)c1	5	-0.05	15*	-32	3
O=C(NC(=S)N(Cc1ccccc1)Cc1ccccc1)c1ccccc1F	52	-1.5	12*	-32	1
CCCN(CCC)c1nc2ccccc2nc1C(C#N)C(=O)OC(C)COC (stereo not drawn)	14	-0.88[9.5 µM]	13*	-19	2
COc1ccc(-n2c(C)cc(SC)c(C(C)=O)c2=S)cc1	-4	0.38	0	-47	·
CCOC(=O)c1sc(NC(=O)CSc2nc3ccccc3o2)c(C(=O)OCC)c1C	4	-0.97	8	-25	·
O=C(CN1CCN(Cc2ccccc2F)C1=O)NCc1ccco1	-3	0.14	0	-23	·
O=C1OC(c2ccc3c(c2)OCO3)N(C(=O)c2ccc(Cl)c(Cl)c2)c2ccccc21 (stereo not drawn)	-4	-1.1	4	16	·
O=c1c(-c2nnc(SCc3ccc(Cl)cc3Cl)o2)cccn1Cc1ccccc1	5	-2	12*	-40	1
C/C=C/c1ccc(OCCCCN2CCN(CC)CC2)c(OC)c1	·	·	-1	·	·
CCCCOCC(O)CN1CCN(C(C)=O)CC1 (stereo not drawn)	-6	1.3	2	-8	·
COc1ccc(-c2nn3c(-c4ccccc4)nnc3s2)cc1	-8	-2.4	6	-23	·
CC(C)OC(=O)c1ccc(COC(=O)c2cccc(-c3nnc(-c4ccccc4)o3)c2)cc1	6	-1.2	13*	-23	2
CCOc1ccc(NS(=O)(=O)c2ccc(NS(C)(=O)=O)cc2)cc1	-18	-0.24	0	2	·
O=C(c1cccc(F)c1)N1CCN(c2ccc([N+](=O)[O-])c(N3CCOCC3)c2)CC1	5	-0.94	0	7	·
SMILES	Yeast life ext	sdo1 growth	RAM network inh	Yeast growth inh	RAM 5-FOA
Cc1ccsc1/C=c1\sc2ncnn2c1=O	-5	-0.64	6	5	·
CC/C(=N/NC(=O)CCC(=O)Nc1ccccc1OC)c1ccccc1	-2	2	1	-2	·
CCOC(=O)c1cc(-c2ccccc2)sc1NC(=O)C(C)OC(=O)c1cccnc1OCC (stereo not drawn)	3	1.2	12*	-14	6
COc1ccc(S(=O)(=O)NCCSCc2cccc(C)c2)cc1Br	-2	-0.4	12*	-32	1
Cc1ccn2c(C(=O)CSc3ccccc3Cl)c(C)nc2c1	-15	-0.84	1	-18	·
O=C(/C=C/c1cccc([N+](=O)[O-])c1)NCCSCc1ccccc1Cl	-3	-1.7	12*	-33	2
COc1ccc(OC)c(-c2csc(NC(=O)CSc3ccccc3)n2)c1	1	-0.7	11*	-26	4
CCOC(=O)c1cc(NC(=O)Nc2ccc(OC)c(OC)c2)c(C)nc1C	-14	-0.39	1	-29	·
CSCCC(NS(=O)(=O)c1ccc2ccccc2c1)C(=O)OCC(=O)c1ccc(C(C)C)cc1 (stereo not drawn)	6	-0.15	15*	-16	4
Cc1ccc(C(=O)CSc2nnc(C)s2)cc1	-5	0.69	2	-42	·
CCN(C(=O)c1ccccc1)c1ccc([N+](=O)[O-])cc1	0	0.17	-1	-29	·
CCN(CC)C(=O)CSC1=C(C#N)C(c2cccs2)C=C(C)N1 (stereo not drawn)	-5	-1.5	4	-54	·
C#CCOc1ccc(Cl)cc1/C=N/O	-15	1.3	0	-14	·
COc1cccc(OCCNC(=O)c2ccccc2Sc2ccccc2C#N)c1	-1	-1.4	4	-4	·
CCN(CC)c1nc2ccccc2nc1C(C#N)C(=O)NCCCOC (stereo not drawn)	-11	-0.77	1	-5	·
COc1ccc(/C=C/C(=O)OCc2csc(-c3ccccc3)n2)cc1OC	0	-0.54	16*	-49	2
CCCc1nc2ccc(NC(C)=O)cc2c(=O)n1Cc1ccc(Cl)cc1	·	·	1	·	·
O=C(O)CCN1C(=O)/C(=C/c2cn(-c3ccccc3)nc2-c2cccs2)SC1=S	·	·	12*	·	2
COc1ccc(-c2nc3ccccc3c(=O)n2CCOc2cccc(C)c2C)cc1	2	0.41	16*	-20	5
Cc1cccc(Oc2cc(NC(=O)c3ccccc3)cc([N+](=O)[O-])c2)c1	-27	-2.2	13*	-69	2
Cc1noc(C)c1COc1cccc(C(=O)Nc2ccc(OCc3ccccc3)cc2)c1	-11	-0.98	12*	-36	7
Cc1ccc(C(=O)c2ccccc2C(=O)OCC(=O)Nc2ccc(SC(F)F)cc2)cc1	5	-0.75	13*	-34	2
CCCCc1ccc(NC(=S)Nc2ccc(Cl)c(S(=O)(=O)N(C)C)c2)cc1	3	-1.1	16*	-10	6
COc1nonc1NC(=O)CSc1nc2ccccc2[nH]1	-1	-0.52	0	-17	·
COC(=O)c1sc2nc(-c3ccco3)ccc2c1N	-24	1.4	1	5	·
C=CCOC(=O)C1=C[C@@H](c2csc3ccccc23)C[C@@H](OCc2ccc(CO)cc2)O1	·	·	14*	·	3
N#Cc1c(NC(=O)CSc2nnc(-c3ccccc3)o2)sc2c1CCCC2	-12	0.03	2	-66	·
COc1cc(NS(=O)(=O)c2ccc(NC(=S)NC(=O)/C=C/c3ccco3)cc2)ncn1	·	·	13*	·	4
Cc1cc(S(=O)(=O)Nc2cccnc2)c(C)s1	2	0.26	1	-22	·
Cc1ccc(/C=C/c2ccc(=O)n(Cc3ccccc3Cl)n2)cc1	-8	-1.4	13*	-29	3

Bioassay records (PubChem)
